Results as given in ChEMBL document CHEMBL5346932, “Structure-activity relationships of actively FhuE transported rifabutin derivatives with potent activity against Acinetobacter baumannii” (Eur J Med Chem, 2023).
≈ marks a conversion by molar mass, not a printed value.

How the values were obtained:
Acinetobacter baumannii [1] = assay: Antibacterial activity against Acinetobacter baumannii HUMC1 cultured in iron-limited RPMI medium supplemented with 10% FCS assessed as inverse MIC incubated for 20 hrs by CLSI based microbroth dilution method; type: functional
Summary of the method: (§1)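 CLSI broth microdilution in RPMI 1640 + 10% FCS in place of CAMHB. Compounds in 2-fold dilution series; inoculum 5×10^5 CFU/mL. Plates held static at 35 °C for 20 h. MIC read visually as the lowest concentration with no visible growth. […] is the reciprocal of this MIC.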

[2] = Drug accumulation in cytoplasm of Acinetobacter baumannii HUMC1 cultured in iron-limited RPMI medium supplemented with 10% FCS measured per 5 ml of culture medium at 0.005 uM incubated for 10 mins by LC-MS/MS analysis; type: ADME, subcellular
Summary of the method: (§2)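 The periplasm was released by cold 0.5 mM MgSO4 shock. Cells were then sonicated and DNase-treated, and a 30000 g spin separated cytoplasm from the membrane pellet. Fractions were quantified by LC-MS/MS against standard curves. Reported as ng per 5 mL; n = 4 in duplicate.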

[3] = Drug accumulation in Acinetobacter baumannii HUMC1 cultured in iron-limited RPMI medium supplemented with 10% FCS measured per 5 ml of culture medium at 0.005 uM incubated for 10 mins by LC-MS/MS analysis; type: ADME; summary of the method: as §2
[4] = Drug accumulation in wild type Acinetobacter baumannii HUMC1 cultured in iron-rich CAMHB media at >=0.05 uM incubated for 10 mins by LC-MS/MS analysis; type: ADME
Summary of the method: (§3)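 5 mL of suspension was dosed from DMSO stocks (0.002–5 mM) and shaken at 150 rpm for 10 min at 37 °C. Cells were pelleted, washed, and lysed (sucrose/EDTA). LC-MS/MS MRM quantitation used caffeine-normalized standard curves in spiked lysate. Reported as amount per 5 mL; n≥2 independent replicates.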

[5] = Drug accumulation in membrane of Acinetobacter baumannii HUMC1 cultured in iron-limited RPMI medium supplemented with 10% FCS at 0.005 uM incubated for 10 mins by LC-MS/MS analysis; type: ADME, cell membranes; summary of the method: as §2
[6] = Drug accumulation in cytoplasm of Acinetobacter baumannii HUMC1 cultured in iron-limited RPMI medium supplemented with 10% FCS at 0.005 uM incubated for 10 mins by LC-MS/MS analysis; type: ADME, subcellular; summary of the method: as §2
[7] = Drug accumulation in Acinetobacter baumannii HUMC1 cultured in iron-limited RPMI medium supplemented with 10% FCS measured per 5 ml of culture medium at 0.05 uM incubated for 10 mins by LC-MS/MS analysis; type: ADME; summary of the method: as §3
Staphylococcus aureus = assay: Antibacterial activity against Staphylococcus aureus USA300 UAMS-1625 assessed as bacterial growth inhibition incubated for 20 hrs by CLSI based microbroth dilution method; type: functional
Summary of the method: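 CLSI broth microdilution in CAMHB against S. aureus USA300 UAMS-1625. Compounds in 2-fold dilution series; inoculum 5×10^5 CFU/mL. Incubated without shaking at 35 °C for 20 h. MIC read visually as the lowest concentration preventing visible growth. Fold changes are relative to the rifabutin MIC.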

[8] = Drug accumulation in Acinetobacter baumannii HUMC1 harboring fhuE deletion mutant cultured in iron-limited RPMI medium supplemented with 10% FCS at 0.5 to 5 uM incubated for 10 mins by LC-MS/MS analysis; type: ADME; settings: dose 0.5-5 µM
Summary of the method: (§4)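 5 mL suspension dosed from DMSO stocks (0.002–5 mM), 10 min at 37 °C, 150 rpm. Cells pelleted, washed in TBS and sucrose buffers, lysed, extracted with formic acid/CH3CN/CH3OH. LC-MS/MS MRM quantification against spiked-matrix standards, caffeine internal standard. Reported as ng per 5 mL suspension; n ≥ 2 independent replicates, mean ± SEM.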

Acinetobacter baumannii [9] = assay: Antibacterial activity against Acinetobacter baumannii HUMC1 cultured in RPMI 1640 medium supplemented with 10% FCS assessed as bacterial growth inhibition incubated for 20 hrs by CLSI based microbroth dilution method; type: functional; settings: Acinetobacter baumannii, HUMC1, 20 h, read-out: MIC; summary of the method: as §1
[10] = Drug accumulation in wild type Acinetobacter baumannii HUMC1 cultured in iron-limited RPMI medium supplemented with 10% FCS at 0.002 to 0.02 uM incubated for 10 mins by LC-MS/MS analysis; type: ADME; settings: dose 0.002-0.02 µM; summary of the method: as §3
Acinetobacter baumannii [11] = assay: Antibacterial activity against Acinetobacter baumannii HUMC1 harboring FhuE deletion mutant assessed as bacterial growth inhibition incubated for 20 hrs by CLSI based microbroth dilution method; type: functional
Summary of the method: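 Microbroth dilution per CLSI in RPMI 1640 + 10% FCS (in place of CAMHB). Compounds as 2-fold serial dilutions; inoculum 5×10^5 CFU/mL of previously described HUMC1-derived mutant strains. Incubated static at 35 °C for 20 h. MIC read visually as lowest concentration preventing visible growth.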

[12] = Drug accumulation in Acinetobacter baumannii HUMC1 harboring fhuE deletion mutant cultured in iron-rich CAMHB media at 0.5 to 5 uM incubated for 10 mins by LC-MS/MS analysis; type: ADME; settings: dose 0.5-5 µM; summary of the method: as §4
[13] = Drug accumulation in Acinetobacter baumannii HUMC1 harboring fhuE deletion mutant cultured in iron-limited RPMI medium supplemented with 10% FCS at <0.02 uM incubated for 10 mins by LC-MS/MS analysis; type: ADME; settings: BLD = below limit of detection; summary of the method: as §4
[14] = Drug accumulation in periplasm of Acinetobacter baumannii HUMC1 cultured in iron-limited RPMI medium supplemented with 10% FCS at 0.005 uM incubated for 10 mins by LC-MS/MS analysis; type: ADME, subcellular; summary of the method: as §2
[15] = Drug accumulation in Acinetobacter baumannii HUMC1 harboring fhuE deletion mutant cultured in iron-rich CAMHB media at <0.02 uM incubated for 10 mins by LC-MS/MS analysis; type: ADME; settings: BLD = below limit of detection; summary of the method: as §4
[16] = Drug accumulation in periplasm of Acinetobacter baumannii HUMC1 cultured in iron-limited RPMI medium supplemented with 10% FCS measured per 5 ml of culture medium at 0.005 uM incubated for 10 mins by LC-MS/MS analysis; type: ADME, subcellular; summary of the method: as §2
[17] = Drug accumulation in membrane of Acinetobacter baumannii HUMC1 cultured in iron-limited RPMI medium supplemented with 10% FCS measured per 5 ml of culture medium at 0.005 uM incubated for 10 mins by LC-MS/MS analysis; type: ADME, cell membranes; summary of the method: as §2
[18] = Inhibition of transcription in Acinetobacter baumannii HUMC1 using pVT784 as reporter plasmid preincubated for 30 mins followed by reporter plasmid addition and measured after 60 mins by Nano-Glo luciferase assay; type: functional
Summary of the method: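 Cell-free transcription/translation used A. baumannii HUMC1 extract at 1.2 mg/mL, with extract from 2xYT+P culture after a run-off step and dialysis at pH 8.2. Compound was preincubated with extract for 30 min on ice. Reporter plasmid (0.5 nM) was then added and luminescence read after 60 min at 25 °C. Compounds were tested at 8 to 0.002 mg/L in triplicate. IC50 was fit from no-compound-normalized signal.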

For `CO[C@H]1/C=C/O[C@@]2(C)Oc3c(C)c(O)c4c(c3C2=O)C2=NC3(CCN(CC(C)C)CC3)NC2=C(NC(=O)/C(C)=C\C=C\[C@H](C)[C@H](O)[C@@H](C)[C@@H](O)[C@@H](C)[C@H](OC(C)=O)[C@@H]1C)C4=O` [RIFABUTIN], the 1/MIC (Acinetobacter baumannii [1]) was 1000 L/mg, the Drug uptake [2] was 0.02 ng and the Drug uptake [3] was 12.44 ng. The Drug uptake [4] was “Active”, the Drug uptake [5] was 20% and the Drug uptake [6] was 79%. The Drug uptake [7] was 36.08 pmol, the MIC (Staphylococcus aureus) was 0.016 µg/mL (≈ 0.0189 µM) and the Drug uptake [8] was “Active”. For the same compound, the MIC (Acinetobacter baumannii [9]) was 0.001 µg/mL (≈ 0.00118 µM), the Drug uptake [10] was “Active” and the MIC (Acinetobacter baumannii [11]) was 0.5 µg/mL (≈ 0.59 µM). The Drug uptake [12] was “Active”, the Drug uptake [13] was “Bld” and the Drug uptake [14] was less than 1%. The Drug uptake [15] was “Bld”, the Drug uptake [16] was 2.66 ng and the Drug uptake [17] was 0.69 ng. For the same compound, the IC50 [18] was 0.07 µg/mL (≈ 0.0826 µM).
